Test results reported in ChEMBL document CHEMBL1132274, “2,7-Disubstituted amidofluorenone derivatives as inhibitors of human telomerase” (J Med Chem, 1999).
Active and inactive are the calls of the source. The calls are words filed in the database; no cut-off is given here.

The compounds below were run against Telomerase reverse transcriptase (Homo sapiens, UniProt O14746) (assay: Inhibitory activity against telomerase).
Procedure, shortened: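 Modified TRAP with extract from exponentially growing A2780 ovarian carcinoma cells. Telomerase then inactivated at 80 °C for 5 min, CX primer and Taq added, 31 PCR cycles. Products analysed by denaturing PAGE with phosphorimaging/autoradiography, or by filter scintillation counting.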

Sequence of Telomerase reverse transcriptase (O14746 whole entry): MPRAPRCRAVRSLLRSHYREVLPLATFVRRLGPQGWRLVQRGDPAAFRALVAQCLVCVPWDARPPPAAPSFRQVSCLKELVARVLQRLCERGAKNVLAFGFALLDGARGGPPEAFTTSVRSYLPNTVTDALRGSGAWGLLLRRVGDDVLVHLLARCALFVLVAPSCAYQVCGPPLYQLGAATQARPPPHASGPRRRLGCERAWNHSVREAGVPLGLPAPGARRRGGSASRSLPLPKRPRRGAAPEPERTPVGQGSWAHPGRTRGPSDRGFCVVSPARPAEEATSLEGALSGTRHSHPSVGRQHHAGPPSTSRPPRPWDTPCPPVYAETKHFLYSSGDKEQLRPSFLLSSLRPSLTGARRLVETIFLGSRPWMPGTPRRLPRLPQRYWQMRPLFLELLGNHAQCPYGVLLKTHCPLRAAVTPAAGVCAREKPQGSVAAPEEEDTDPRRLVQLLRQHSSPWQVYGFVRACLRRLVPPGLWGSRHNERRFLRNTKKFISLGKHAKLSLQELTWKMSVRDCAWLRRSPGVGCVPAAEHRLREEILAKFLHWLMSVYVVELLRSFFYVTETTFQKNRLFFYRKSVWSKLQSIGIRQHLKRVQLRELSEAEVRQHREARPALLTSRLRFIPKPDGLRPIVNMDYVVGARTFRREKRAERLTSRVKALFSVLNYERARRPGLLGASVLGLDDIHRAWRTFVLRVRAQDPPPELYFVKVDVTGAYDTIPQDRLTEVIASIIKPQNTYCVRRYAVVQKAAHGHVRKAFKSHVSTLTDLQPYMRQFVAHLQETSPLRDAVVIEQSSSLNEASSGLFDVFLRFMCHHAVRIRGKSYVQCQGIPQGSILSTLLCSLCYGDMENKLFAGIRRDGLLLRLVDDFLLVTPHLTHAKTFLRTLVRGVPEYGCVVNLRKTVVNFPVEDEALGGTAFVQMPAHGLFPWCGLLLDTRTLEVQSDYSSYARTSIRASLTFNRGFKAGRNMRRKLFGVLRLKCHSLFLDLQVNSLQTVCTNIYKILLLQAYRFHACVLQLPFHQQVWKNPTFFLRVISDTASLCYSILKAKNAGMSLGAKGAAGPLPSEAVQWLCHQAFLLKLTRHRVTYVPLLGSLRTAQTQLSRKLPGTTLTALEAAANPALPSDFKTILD

Row | SMILES | IC50
1 | C[N+]1(CCC(=O)Nc2ccc3c(c2)C(=O)c2cc(NC(=O)CC[N+]4(C)CCCCC4CO)ccc2-3)CCCCC1CO (stereo not drawn) | 33 µM
2 | O=C(CCN1CCCCC1CCO)Nc1ccc2c(c1)C(=O)c1cc(NC(=O)CCN3CCCCC3CCO)ccc1-2 (stereo not drawn) | 16.5 µM
3 | O=C(CCN1CCN(c2ccccn2)CC1)Nc1ccc2c(c1)C(=O)c1cc(NC(=O)CCN3CCN(c4ccccn4)CC3)ccc1-2 | > 50 µM

More lines, now with the values ahead:

Row | IC50 | SMILES
4 | 25.4 µM | CC[N+](C)(CC)CCC(=O)Nc1ccc2c(c1)C(=O)c1cc(NC(=O)CC[N+](C)(CC)CC)ccc1-2
5 | 18.5 µM | C[N+](C)(C)CCC(=O)Nc1ccc2c(c1)C(=O)c1cc(NC(=O)CC[N+](C)(C)C)ccc1-2
6 | 12 µM | CC1CCCCN1CCC(=O)Nc1ccc2c(c1)C(=O)c1cc(NC(=O)CCN3CCCCC3C)ccc1-2 (stereo not drawn)

The compounds below were run on CH1 (assay: Cytotoxicity measured in human ovarian cell line CH1 using sulforhodamine B (SRB) assay.).
Type: functional, cell-based
Procedure, shortened: (§1)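 SRB growth-inhibition assay in human ovarian carcinoma cells: 3000–6000 cells/well attached overnight, then salts (dissolved at 500 μM in water) added in quadruplicate at final 0.05, 0.25, 1, 5 and 25 μM. After 96 h, cells fixed with ice-cold 10% TCA and stained with 0.4% SRB. Mean A540 expressed as % of untreated control; IC50 = concentration giving 50% growth inhibition.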

Row | SMILES | IC50
7 | C[N+](C)(C)CCC(=O)Nc1ccc2c(c1)C(=O)c1cc(NC(=O)CC[N+](C)(C)C)ccc1-2 | 1.95 µM
8 | C[N+]1(CCC(=O)Nc2ccc3c(c2)C(=O)c2cc(NC(=O)CC[N+]4(C)CCCCC4CO)ccc2-3)CCCCC1CO (stereo not drawn) | 4.2 µM
9 | O=C(CCN1CCCCC1CCO)Nc1ccc2c(c1)C(=O)c1cc(NC(=O)CCN3CCCCC3CCO)ccc1-2 (stereo not drawn) | 14.5 µM
10 | O=C(CCN1CCN(c2ccccn2)CC1)Nc1ccc2c(c1)C(=O)c1cc(NC(=O)CCN3CCN(c4ccccn4)CC3)ccc1-2 | > 25 µM
11 | CC[N+](C)(CC)CCC(=O)Nc1ccc2c(c1)C(=O)c1cc(NC(=O)CC[N+](C)(CC)CC)ccc1-2 | 2.45 µM
12 | CC1CCCCN1CCC(=O)Nc1ccc2c(c1)C(=O)c1cc(NC(=O)CCN3CCCCC3C)ccc1-2 (stereo not drawn) | 1.8 µM

These compounds were tested against DNA polymerase I, thermostable (Thermus aquaticus) (UniProt P19821) (assay: Inhibitory activity against taq polymerase at 10 uM; No inhibition).
Sequence of DNA polymerase I, thermostable (Thermus aquaticus) (P19821 whole entry): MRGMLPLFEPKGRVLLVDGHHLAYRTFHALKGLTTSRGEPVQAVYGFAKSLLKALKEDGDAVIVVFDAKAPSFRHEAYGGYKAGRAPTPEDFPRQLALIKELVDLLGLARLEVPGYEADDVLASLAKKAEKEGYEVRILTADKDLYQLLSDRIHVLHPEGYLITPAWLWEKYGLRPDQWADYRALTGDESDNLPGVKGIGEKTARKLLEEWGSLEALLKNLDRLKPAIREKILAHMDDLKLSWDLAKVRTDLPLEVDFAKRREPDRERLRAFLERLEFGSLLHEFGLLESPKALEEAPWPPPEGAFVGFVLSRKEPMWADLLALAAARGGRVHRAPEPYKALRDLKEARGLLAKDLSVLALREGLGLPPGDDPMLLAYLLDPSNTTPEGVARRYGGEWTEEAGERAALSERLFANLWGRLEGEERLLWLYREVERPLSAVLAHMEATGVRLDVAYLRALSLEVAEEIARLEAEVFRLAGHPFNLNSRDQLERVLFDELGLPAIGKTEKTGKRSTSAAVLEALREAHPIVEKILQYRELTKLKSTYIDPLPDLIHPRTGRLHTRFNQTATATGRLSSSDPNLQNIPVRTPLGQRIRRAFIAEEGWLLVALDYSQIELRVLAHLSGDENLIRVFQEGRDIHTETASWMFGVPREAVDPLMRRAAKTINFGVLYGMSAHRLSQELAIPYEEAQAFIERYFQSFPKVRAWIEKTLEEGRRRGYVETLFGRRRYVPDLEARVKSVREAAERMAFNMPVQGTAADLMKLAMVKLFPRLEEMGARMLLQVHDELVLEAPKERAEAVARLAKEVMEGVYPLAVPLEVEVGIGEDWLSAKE

Row | SMILES | inhibition
13 | C[N+]1(CCC(=O)Nc2ccc3c(c2)C(=O)c2cc(NC(=O)CC[N+]4(C)CCCCC4CO)ccc2-3)CCCCC1CO (stereo not drawn) | inactive
14 | O=C(CCN1CCCCC1CCO)Nc1ccc2c(c1)C(=O)c1cc(NC(=O)CCN3CCCCC3CCO)ccc1-2 (stereo not drawn) | inactive
15 | O=C(CCN1CCN(c2ccccn2)CC1)Nc1ccc2c(c1)C(=O)c1cc(NC(=O)CCN3CCN(c4ccccn4)CC3)ccc1-2 | inactive

Other lines, results leading:

Row | inhibition | SMILES
16 | inactive | CC[N+](C)(CC)CCC(=O)Nc1ccc2c(c1)C(=O)c1cc(NC(=O)CC[N+](C)(CC)CC)ccc1-2
17 | inactive | C[N+](C)(C)CCC(=O)Nc1ccc2c(c1)C(=O)c1cc(NC(=O)CC[N+](C)(C)C)ccc1-2
18 | inactive | CC1CCCCN1CCC(=O)Nc1ccc2c(c1)C(=O)c1cc(NC(=O)CCN3CCCCC3C)ccc1-2 (stereo not drawn)

The compounds below were run on A2780 (assay: Cytotoxicity measured in human ovarian cell line A2780 using sulforhodamine B (SRB) assay).
Type: functional, cell-based
Procedure, shortened: as §1

Row | SMILES | IC50
19 | CCN(CC)CCC(=O)Nc1ccc2c(c1)C(=O)c1cc(NC(=O)CCN(CC)CC)ccc1C2=O | 2.15 µM
20 | C[N+](C)(C)CCC(=O)Nc1ccc2c(c1)C(=O)c1cc(NC(=O)CC[N+](C)(C)C)ccc1-2 | 2.25 µM
21 | C[N+]1(CCC(=O)Nc2ccc3c(c2)C(=O)c2cc(NC(=O)CC[N+]4(C)CCCCC4CO)ccc2-3)CCCCC1CO (stereo not drawn) | 3.75 µM
22 | O=C(CCN1CCCCC1CCO)Nc1ccc2c(c1)C(=O)c1cc(NC(=O)CCN3CCCCC3CCO)ccc1-2 (stereo not drawn) | > 25 µM
23 | O=C(CCN1CCN(c2ccccn2)CC1)Nc1ccc2c(c1)C(=O)c1cc(NC(=O)CCN3CCN(c4ccccn4)CC3)ccc1-2 | > 25 µM
24 | CC[N+](C)(CC)CCC(=O)Nc1ccc2c(c1)C(=O)c1cc(NC(=O)CC[N+](C)(CC)CC)ccc1-2 | 3.7 µM
25 | CC1CCCCN1CCC(=O)Nc1ccc2c(c1)C(=O)c1cc(NC(=O)CCN3CCCCC3C)ccc1-2 (stereo not drawn) | 10.5 µM

What follows are compounds tested against DNA polymerase I, thermostable (Thermus aquaticus) (UniProt P19821) (assay: Inhibitory activity against taq polymerase at 20 uM; No inhibition).

Row | SMILES | inhibition
26 | C[N+]1(CCC(=O)Nc2ccc3c(c2)C(=O)c2cc(NC(=O)CC[N+]4(C)CCCCC4CO)ccc2-3)CCCCC1CO (stereo not drawn) | inactive
27 | O=C(CCN1CCCCC1CCO)Nc1ccc2c(c1)C(=O)c1cc(NC(=O)CCN3CCCCC3CCO)ccc1-2 (stereo not drawn) | inactive
28 | O=C(CCN1CCN(c2ccccn2)CC1)Nc1ccc2c(c1)C(=O)c1cc(NC(=O)CCN3CCN(c4ccccn4)CC3)ccc1-2 | inactive

Now from value to compound:

Row | inhibition | SMILES
29 | inactive | CC[N+](C)(CC)CCC(=O)Nc1ccc2c(c1)C(=O)c1cc(NC(=O)CC[N+](C)(CC)CC)ccc1-2
30 | inactive | C[N+](C)(C)CCC(=O)Nc1ccc2c(c1)C(=O)c1cc(NC(=O)CC[N+](C)(C)C)ccc1-2
31 | inactive | CC1CCCCN1CCC(=O)Nc1ccc2c(c1)C(=O)c1cc(NC(=O)CCN3CCCCC3C)ccc1-2 (stereo not drawn)

What follows are compounds tested on SK-OV-3 (assay: Cytotoxicity measured in human ovarian cell line SKOV-3 using sulforhodamine B (SRB) assay.).
Type: functional, cell-based
Procedure, shortened: as §1

Row | SMILES | IC50
32 | C[N+](C)(C)CCC(=O)Nc1ccc2c(c1)C(=O)c1cc(NC(=O)CC[N+](C)(C)C)ccc1-2 | 1.95 µM
33 | C[N+]1(CCC(=O)Nc2ccc3c(c2)C(=O)c2cc(NC(=O)CC[N+]4(C)CCCCC4CO)ccc2-3)CCCCC1CO (stereo not drawn) | 4.3 µM
34 | O=C(CCN1CCCCC1CCO)Nc1ccc2c(c1)C(=O)c1cc(NC(=O)CCN3CCCCC3CCO)ccc1-2 (stereo not drawn) | 20 µM
35 | O=C(CCN1CCN(c2ccccn2)CC1)Nc1ccc2c(c1)C(=O)c1cc(NC(=O)CCN3CCN(c4ccccn4)CC3)ccc1-2 | > 25 µM
36 | CC[N+](C)(CC)CCC(=O)Nc1ccc2c(c1)C(=O)c1cc(NC(=O)CC[N+](C)(CC)CC)ccc1-2 | 2.4 µM
37 | CC1CCCCN1CCC(=O)Nc1ccc2c(c1)C(=O)c1cc(NC(=O)CCN3CCCCC3C)ccc1-2 (stereo not drawn) | 12 µM

Each compound was assayed against DNA polymerase I, thermostable (Thermus aquaticus) (UniProt P19821) (assay: Inhibitory activity against taq polymerase at 50 uM; No inhibition).

Row | SMILES | inhibition
38 | C[N+]1(CCC(=O)Nc2ccc3c(c2)C(=O)c2cc(NC(=O)CC[N+]4(C)CCCCC4CO)ccc2-3)CCCCC1CO (stereo not drawn) | inactive
39 | O=C(CCN1CCCCC1CCO)Nc1ccc2c(c1)C(=O)c1cc(NC(=O)CCN3CCCCC3CCO)ccc1-2 (stereo not drawn) | inactive
40 | O=C(CCN1CCN(c2ccccn2)CC1)Nc1ccc2c(c1)C(=O)c1cc(NC(=O)CCN3CCN(c4ccccn4)CC3)ccc1-2 | inactive

Other lines, results leading:

Row | inhibition | SMILES
41 | inactive | CC[N+](C)(CC)CCC(=O)Nc1ccc2c(c1)C(=O)c1cc(NC(=O)CC[N+](C)(CC)CC)ccc1-2
42 | inactive | C[N+](C)(C)CCC(=O)Nc1ccc2c(c1)C(=O)c1cc(NC(=O)CC[N+](C)(C)C)ccc1-2
43 | inactive | CC1CCCCN1CCC(=O)Nc1ccc2c(c1)C(=O)c1cc(NC(=O)CCN3CCCCC3C)ccc1-2 (stereo not drawn)
